Test results taken from publication PMC6686180 (Biochemistry, 2018).
Where two headings read alike, the source gives them in different places. Ends that are not written are not given here. * marks the point of attachment. 5FAM = O=C1OC2(c3ccc(O)cc3Oc3cc(O)ccc32)c2ccc(C(=O)*)cc21

Legend:
[1] = test system: GGTase-I; settings: cited from earlier work
[2] = biological target: biotinylated SmgGDS-607 (human) (UniProt P52306); assay: BLI
[3] = biological target: biotinylated SmgGDS-607 (human) (UniProt P52306); assay: BLI; remark: listed apart in the source
[4] = test system: SmgGDS; settings: cells, cited from earlier work
[5] = biological target: T1, GGTase-I (Rattus norvegicus, UniProt P53610+Q04631); assay: Peptide prenylation assay; format: biochemical; settings: GGTase-I 10 nM; for effect on GGTase-I activity with peptide substrate: 5 μM SmgGDS, dansyl-GCLVL, saturating GGPP (10 μM)
T1 sequence (P53610 whole entry, one chain of several): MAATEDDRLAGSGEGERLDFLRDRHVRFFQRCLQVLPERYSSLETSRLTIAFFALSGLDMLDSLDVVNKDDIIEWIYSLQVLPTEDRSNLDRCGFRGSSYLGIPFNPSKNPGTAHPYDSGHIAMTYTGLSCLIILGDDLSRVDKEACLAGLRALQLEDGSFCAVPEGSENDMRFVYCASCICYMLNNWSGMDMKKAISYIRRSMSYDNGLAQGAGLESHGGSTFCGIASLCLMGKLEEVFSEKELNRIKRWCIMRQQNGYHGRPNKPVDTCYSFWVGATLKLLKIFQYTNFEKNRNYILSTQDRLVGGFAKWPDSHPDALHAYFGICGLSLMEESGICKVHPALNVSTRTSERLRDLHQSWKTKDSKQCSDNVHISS
Procedure, shortened: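 GGTase-I (10 nM) and 10 μM GGPP were incubated at 30°C with varied dansyl-GCLVL (RhoA CaaX peptide), with or without SmgGDS (5 μM final) or GDP/GTP (30 μM final). Prenylation-dependent fluorescence (ex 340/em 520 nm) was read every 40 s for 2 h. Initial slopes were converted to velocity, and kcat and KM came from Michaelis-Menten fits of V/E.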

[6] = biological target: FTase; settings: FTase binding; cited from earlier work
[7] = biological target: RhoA; settings: read-out: Kd of RhoA for GTPγS; with Mg^2+; cited from earlier work
[8] = biological target: RhoA 13mer (5-fam-…) (human); assay: fluorescence polarisation
[9] = biological target: geranylgeranylated RhoA 13mer peptide (human); assay: fluorescence polarisation
[10] = test system: FTase; settings: addition of GDP or GTPγS; cited from earlier work
[11] = biological target: T1, GGTase-I; assay: Radiolabel prenylation assay: GGTase-I-catalyzed geranylgeranylation of RhoA; format: biochemical; settings: for effect of nucleotide on initial rate of RhoA geranylgeranylation / effect of nucleotide on endpoint level of incorporated isoprenoid: 25 μM GTP or GDP, RhoA 1.3 μM, GGTase-I 5 nM, without SmgGDS; for effect of nucleotide on initial rate of RhoA geranylgeranylation: 3H-GGPP 9 μM; for effect of nucleotide on endpoint level of incorporated isoprenoid: incubation 2 hr
[12] = test system: RhoA; assay: Radiolabel prenylation assay of RhoA with SmgGDS-607; format: biochemical, human
[13] = biological target: RhoA CaaX only peptide (5fam-GCLVL) (human); assay: fluorescence polarisation
[14] = test system: SmgGDS-607; settings: non-farnesylated versus farnesylated RhoA; cited from earlier work
[15] = biological target: RhoA (human); assay: inhibition of radiolabel prenylation
[16] = biological target: T2, SmgGDS-558 (human, UniProt P52306-2 1-558); assay: fluorescence polarisation
T2 sequence (looked up): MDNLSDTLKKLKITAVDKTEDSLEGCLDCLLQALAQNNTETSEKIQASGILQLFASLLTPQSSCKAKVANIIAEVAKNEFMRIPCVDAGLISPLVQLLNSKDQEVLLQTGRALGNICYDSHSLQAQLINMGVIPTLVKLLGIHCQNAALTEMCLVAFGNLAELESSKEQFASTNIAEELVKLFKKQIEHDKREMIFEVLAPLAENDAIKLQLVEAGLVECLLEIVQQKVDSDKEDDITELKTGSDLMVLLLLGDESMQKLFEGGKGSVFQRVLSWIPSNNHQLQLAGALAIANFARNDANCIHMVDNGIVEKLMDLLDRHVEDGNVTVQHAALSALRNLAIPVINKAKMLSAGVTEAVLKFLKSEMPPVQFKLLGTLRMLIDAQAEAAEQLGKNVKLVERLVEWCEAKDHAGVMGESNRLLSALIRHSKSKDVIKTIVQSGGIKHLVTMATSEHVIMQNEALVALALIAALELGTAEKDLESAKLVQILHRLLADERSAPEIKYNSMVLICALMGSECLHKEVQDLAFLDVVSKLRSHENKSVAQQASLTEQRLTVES

[17] = Buffer (no additive), GGPP 10 μM, 30°C, fluorescence

For dansyl-GCVLL, the kcat ([1]; peptide substrate dansyl-GCVLL) is listed as 0.051 s⁻¹.

Molecule RhoA (natural protein) has a Kd [2] of 249 nM and a Kd [3] of 77 nM.

For “RhoA T19N: dominant negative mutant of RhoA, predominantly nucleotide-free in cells”, the “co-immunoprecipitation of SmgGDS-607” value ([4]; versus wildtype RhoA) is given as “co-immunoprecipitates greater amounts of SmgGDS-607 than wildtype RhoA”.

With dansyl-GCLVL [dansyl GCLVL] the Km [5, 17] was 1.9 ± 0.8 µM and the kcat [5, 17] was 0.046 ± 0.009 s⁻¹.

In the case of GCVLS, the Kd [6] is listed as 58 nM.

In the case of “RhoA G14V: constitutively active mutant, predominantly bound to GTP”, the “co-immunoprecipitation of SmgGDS” value [4] is listed as “did not co-immunoprecipitate detectable amounts of SmgGDS”.

For `Nc1nc2c(ncn2[C@@H]2O[C@H](COP(=O)(O)OP(=O)(O)OP(O)(O)=S)[C@@H](O)[C@H]2O)c(=O)[nH]1` [GTPγS], the Kd [7] is listed as 160 nM.

With “SmgGDS-607 (from UniProt P52306-1 1-607) (natural protein)” the Kd [8] was 1900 nM and the Kd [9] was over 16000 nM.

In the case of `CC(C)=CCC/C(C)=C/CC/C(C)=C/CC/C(C)=C/COP(=O)(O)OP(=O)(O)O` [GGPP, geranylgeranyl pyrophosphate], the Km ([1]; GGTase-I KM for GGPP) is given as 0.003 µM.

In the case of `Nc1nc2c(ncn2[C@@H]2O[C@H](COP(=O)(O)OP(=O)(O)O)[C@@H](O)[C@H]2O)c(=O)[nH]1` [GDP], the “FTase activity for farnesylation of H-Ras” value [10] is listed as “unaffected”, the “effect of GDP on GGTase-I activity for RhoA” value ([11]; 20 μM GDP without SmgGDS-607, RhoA 3 μM, GGTase-I 10 nM, 3H-GGPP 1.8 μM, 4 min) is listed as “does not affect GGTase-I activity for RhoA” and the “effect of nucleotide on initial rate of RhoA geranylgeranylation” value [11] is listed as “No difference was observed”. The “effect of nucleotide on endpoint level of incorporated isoprenoid” value [11] was “no significant difference”.

For `Nc1nc2c(ncn2[C@@H]2O[C@H](COP(=O)(O)OP(=O)(O)OP(=O)(O)O)[C@@H](O)[C@H]2O)c(=O)[nH]1` [GTP], the “restoration of RhoA geranylgeranylation at saturating GTP” value ([12]; 5 μM SmgGDS-607, versus level in absence of SmgGDS-607, RhoA 3 μM) was “do not restore RhoA geranylgeranylation to the level observed in the absence of SmgGDS-607”, the “concentration of GTP required to reach saturating RhoA geranylgeranylation” value ([12]; in the presence of 5 μM SmgGDS-607, RhoA 3 μM, GGTase-I 10 nM, 3H-GGPP 1.8 μM, 4 min) was ~ 3 μM and the “effect of nucleotide on initial rate of RhoA geranylgeranylation” value [11] was “No difference was observed”. The “effect of nucleotide on endpoint level of incorporated isoprenoid” value [11] was “no significant difference”.

With “protein geranylgeranyltransferase I (from UniProt Q04631 1-377) (complex)” the Kd [8] was 56 nM and the Kd [13] was 2200 nM.

For “non-farnesylated RhoA: non-farnesylated RhoA of the recent structural study”, the “affinity for SmgGDS-607” value [14] is given as “had higher affinity for SmgGDS-607 than farnesylated RhoA”.

B1: SmgGDS-607 (natural protein)
chain: MDNLSDTLKKLKITAVDKTEDSLEGCLDCLLQALAQNNTETSEKIQASGILQLFASLLTPQSSCKAKVANIIAEVAKNEFMRIPCVDAGLISPLVQLLNSKDQEVLLQTGRALGNICYDSHEGRSAVDQAGGAQIVIDHLRSLCSITDPANEKLLTVFCGMLMNYSNENDSLQAQLINMGVIPTLVKLLGIHCQNAALTEMCLVAFGNLAELESSKEQFASTNIAEELVKLFKKQIEHDKREMIFEVLAPLAENDAIKLQLVEAGLVECLLEIVQQKVDSDKEDDITELKTGSDLMVLLLLGDESMQKLFEGGKGSVFQRVLSWIPSNNHQLQLAGALAIANFARNDANCIHMVDNGIVEKLMDLLDRHVEDGNVTVQHAALSALRNLAIPVINKAKMLSAGVTEAVLKFLKSEMPPVQFKLLGTLRMLIDAQAEAAEQLGKNVKLVERLVEWCEAKDHAGVMGESNRLLSALIRHSKSKDVIKTIVQSGGIKHLVTMATSEHVIMQNEALVALALIAALELGTAEKDLESAKLVQILHRLLADERSAPEIKYNSMVLICALMGSECLHKEVQDLAFLDVVSKLRSHENKSVAQQASLTEQRLTVES
With B1 the Ki [15] was 85 nM.

For 5FAM-GCLVL [RhoA CaaX only peptide (5fam-GCLVL)], the Kd [16] was over 40000 nM.

B2: SmgGDS-607: human SmgGDS 607-amino acid splice variant with one additional armadillo repeat (UniProt P52306–1) (protein)
chain: B1 chain
modifications: left off: His6-tev, end not stated, state not stated
In the case of B2, the “effect on GGTase-I activity with peptide substrate” value [5] is reported as “not significantly altered” and the “inhibition of RhoA prenylation catalyzed by GGTase-I (overall statement)” value ([12]; in vitro radiolabel incorporation assay) is reported as “completely inhibits RhoA prenylation”.

B3: SmgGDS-558: human SmgGDS 558-amino acid splice variant with 12 armadillo repeats (UniProt P52306–2) (protein)
chain: T2 sequence (looked up)
modifications: left off: His6-tev, end not stated, state not stated
For B3, the “effect on GGTase-I activity with peptide substrate” value [5] was “not significantly altered”.
